In ChEMBL document CHEMBL4033712, “Synthesis and biological evaluation of new C-12(α/β)-(N-) sulfamoyl-phenylamino-14-deoxy-andrographolide derivatives as potent anti-cancer agents” (Bioorg Med Chem Lett, 2017):

Columns and labels:
Format in all cases: functional
[1] = tested on: MOLT-4; experiment: Growth inhibition of human MOLT4 cells incubated for 48 hrs by sulforhodamine B assay; conditions: MOLT-4, 48 h
In short: (§1)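 NCI-60 five-dose screen at 0.01, 0.1, 1, 10 and 100 µM, 48 h incubation, sulforhodamine B end point. GI50 (50% decrease in net growth), TGI (total growth inhibition) and LC50 (net 50% loss of initial cells) taken from log concentration versus % growth inhibition curves.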

[2] = tested on: RPMI-8226; experiment: Growth inhibition of human RPMI8226 cells incubated for 48 hrs by sulforhodamine B assay; conditions: RPMI-8226, 48 h
In short: (§2)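 NCI 60 human tumour cell line panel, five-dose study at 0.01, 0.1, 1, 10 and 100 µM, 48 h incubation. Sulforhodamine B protein-binding dye end point. GI50 (50% decrease in net cell growth), TGI (total growth inhibition) and LC50 (net 50% loss of initial cells) read from log concentration versus % growth inhibition curves.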

[3] = tested on: A549; experiment: Growth inhibition of human A549/ATCC cells incubated for 48 hrs by sulforhodamine B assay; conditions: A549, 48 h; in short: as §1
[4] = tested on: HOP-62; experiment: Growth inhibition of human HOP62 cells incubated for 48 hrs by sulforhodamine B assay; conditions: HOP-62, 48 h; in short: as §1
[5] = tested on: HOP-92; experiment: Growth inhibition of human HOP92 cells incubated for 48 hrs by sulforhodamine B assay; conditions: HOP-92, 48 h; in short: as §1
[6] = tested on: NCI-H226; experiment: Growth inhibition of human NCI-H226 cells incubated for 48 hrs by sulforhodamine B assay; conditions: NCI-H226, 48 h; in short: as §1
[7] = tested on: NCI-H23; experiment: Growth inhibition of human NCI-H23 cells incubated for 48 hrs by sulforhodamine B assay; conditions: NCI-H23, 48 h; in short: as §1
[8] = tested on: COLO 205; experiment: Growth inhibition of human COLO205 cells incubated for 48 hrs by sulforhodamine B assay; conditions: COLO 205, 48 h; in short: as §1
[9] = tested on: HCC 2998; experiment: Growth inhibition of human HCC2998 cells incubated for 48 hrs by sulforhodamine B assay; conditions: HCC 2998, 48 h; in short: as §1
[10] = tested on: HCT-116; experiment: Growth inhibition of human HCT116 cells incubated for 48 hrs by sulforhodamine B assay; conditions: HCT-116, 48 h; in short: as §1
[11] = tested on: HCT-15; experiment: Growth inhibition of human HCT15 cells incubated for 48 hrs by sulforhodamine B assay; conditions: HCT-15, 48 h; in short: as §1
[12] = tested on: KM12; experiment: Growth inhibition of human KM12 cells incubated for 48 hrs by sulforhodamine B assay; conditions: KM12, 48 h; in short: as §1
[13] = tested on: SF-268; experiment: Growth inhibition of human SF268 cells incubated for 48 hrs by sulforhodamine B assay; conditions: SF-268, 48 h; in short: as §2
[14] = tested on: SF-539; experiment: Growth inhibition of human SF539 cells incubated for 48 hrs by sulforhodamine B assay; conditions: SF-539, 48 h; in short: as §2
[15] = tested on: SNB-75; experiment: Growth inhibition of human SNB75 cells incubated for 48 hrs by sulforhodamine B assay; conditions: SNB-75, 48 h; in short: as §2
[16] = tested on: MDA-MB-435; experiment: Growth inhibition of human MDA-MB-435 cells incubated for 48 hrs by sulforhodamine B assay; conditions: MDA-MB-435, 48 h; in short: as §1
[17] = tested on: SK-MEL-28; experiment: Growth inhibition of human SK-MEL-28 cells incubated for 48 hrs by sulforhodamine B assay; conditions: SK-MEL-28, 48 h; in short: as §2
[18] = tested on: SK-MEL-5; experiment: Growth inhibition of human SK-MEL-5 cells incubated for 48 hrs by sulforhodamine B assay; conditions: SK-MEL-5, 48 h; in short: as §2
[19] = tested on: UACC-62; experiment: Growth inhibition of human UACC62 cells incubated for 48 hrs by sulforhodamine B assay; conditions: UACC-62, 48 h; in short: as §2
[20] = tested on: IGROV-1; experiment: Growth inhibition of human IGROV1 cells incubated for 48 hrs by sulforhodamine B assay; conditions: IGROV-1, 48 h; in short: as §1
[21] = tested on: NCI/ADR-RES; experiment: Growth inhibition of human NCI/ADR-RES cells incubated for 48 hrs by sulforhodamine B assay; in short: as §1
[22] = tested on: SK-OV-3; experiment: Growth inhibition of human SKOV3 cells incubated for 48 hrs by sulforhodamine B assay; conditions: SK-OV-3, 48 h; in short: as §2
[23] = tested on: SN12C; experiment: Growth inhibition of human SN12C cells incubated for 48 hrs by sulforhodamine B assay; in short: as §2
[24] = tested on: UO-31; experiment: Growth inhibition of human UO31 cells incubated for 48 hrs by sulforhodamine B assay; conditions: UO-31, 48 h; in short: as §2
[25] = tested on: DU-145; experiment: Growth inhibition of human DU145 cells incubated for 48 hrs by sulforhodamine B assay; conditions: DU-145, 48 h; in short: as §1
[26] = tested on: MCF7; experiment: Growth inhibition of human MCF7 cells incubated for 48 hrs by sulforhodamine B assay; conditions: MCF7, 48 h; in short: as §1
[27] = tested on: MDA-MB-231; experiment: Growth inhibition of human MDA-MB-231 cells incubated for 48 hrs by sulforhodamine B assay; conditions: MDA-MB-231, 48 h; in short: as §1
[28] = tested on: SF-539; experiment: Anticancer activity against human SF539 cells assessed as cell growth at 10 uM after 48 hrs by sulforhodamine B assay relative to control; conditions: SF-539, 48 h, read-out: Activity
In short: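 Single-dose NCI-60 panel screen: compound added at 10 µM and the culture incubated 48 h. The end point was read by protein staining with sulforhodamine B. The value is percent growth of treated cells relative to untreated control cells, reported as a mean graph across the panel.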

[29] = read-out: LC50 (the source's name)

`C=C1CC[C@@H]2[C@](C)(COC(C)=O)[C@H](OC(C)=O)CC[C@@]2(C)[C@H]1CC(Nc1ccc(S(=O)(=O)Nc2nccs2)cc1)C1=CCOC1=O` (some centres not stated) was tested, and the GI50 [1] was 3.68 µM, the TGI [1] was 73.2 µM and the CC50 [1, 29] was over 100 µM. It also gave a GI50 [2] of 2.49 µM, a TGI [2] of 7.62 µM and a CC50 [2, 29] of over 100 µM. The GI50 [3] was 3.67 µM, the TGI [3] was 11.2 µM and the CC50 [3, 29] was 40.4 µM. For the same compound, the GI50 [4] was 13.8 µM, the TGI [4] was 27.5 µM and the CC50 [4, 29] was 54.7 µM. For the same compound, the GI50 [5] was 12.4 µM, the TGI [5] was 25.3 µM and the CC50 [5, 29] was 52 µM. The GI50 [6] was 2.36 µM, the TGI [6] was 5.37 µM and the CC50 [6, 29] was over 100 µM. The GI50 [7] was 10 µM, the TGI [7] was 24.8 µM and the CC50 [7, 29] was 61.6 µM. For the same compound, the GI50 [8] was 3.14 µM, the TGI [8] was 10.5 µM and the CC50 [8, 29] was 48.9 µM. For the same compound, the GI50 [9] was 7.78 µM, the TGI [9] was 21.3 µM and the CC50 [9, 29] was 50.3 µM. The GI50 [10] was 1.75 µM, the TGI [10] was 3.75 µM and the CC50 [10, 29] was 8 µM. The GI50 [11] was 1.73 µM, the TGI [11] was 4.12 µM and the CC50 [11, 29] was 9.84 µM. The GI50 [12] was 7.57 µM, the TGI [12] was 21.7 µM and the CC50 [12, 29] was 53.3 µM. It also gave a GI50 [13] of 11.3 µM, a TGI [13] of 25.9 µM and a CC50 [13, 29] of 59.1 µM. It also gave a GI50 [14] of 2.35 µM, a TGI [14] of 6.31 µM and a CC50 [14, 29] of 23.5 µM. The GI50 [15] was 2.83 µM, the TGI [15] was 15.6 µM and the CC50 [15, 29] was 39.5 µM. For the same compound, the GI50 [16] was 3.29 µM, the TGI [16] was 12.7 µM and the CC50 [16, 29] was 38 µM. The GI50 [17] was 3.95 µM, the LC50 (50% net cell kill) [17] was 41.8 µM and the TGI [17] was 15.1 µM. The GI50 [18] was 4.79 µM, the TGI [18] was 17.1 µM and the CC50 [18, 29] was 41.3 µM. For the same compound, the GI50 [19] was 1.76 µM, the TGI [19] was 4.42 µM and the CC50 [19, 29] was 13.5 µM. For the same compound, the GI50 [20] was 4.54 µM, the TGI [20] was 17.1 µM and the CC50 [20, 29] was 47.5 µM. The GI50 [21] was 2.97 µM, the LC50 (concentration giving net 50% loss of initial cells) [21] was over 100 µM and the TGI [21] was 12.7 µM. The GI50 [22] was 14.4 µM, the TGI [22] was 27.8 µM and the CC50 [22, 29] was 53.5 µM. The GI50 [23] was 1.87 µM, the TGI [23] was 4.39 µM and the CC50 [23, 29] was 14.3 µM. The GI50 [24] was 4.07 µM, the LC50 (concentration giving net 50% loss of initial cells) [24] was 41.8 µM and the TGI [24] was 16.1 µM. For the same compound, the GI50 [25] was 4.47 µM, the TGI [25] was 15.8 µM and the CC50 [25, 29] was 39.8 µM. It also gave a GI50 [26] of 2.59 µM, a TGI [26] of 13.6 µM and a CC50 [26, 29] of over 100 µM. It also gave a GI50 [27] of 3.3 µM, an LC50 (concentration giving net 50% loss of initial cells) [27] of 37.6 µM and a TGI [27] of 8.25 µM. The growth at 10 µM [28] was -67.1%.
